{"source": "ChEMBL document CHEMBL3779840", "about": "“Discovery of 2-((3-Amino-4-methylphenyl)amino)-N-(2-methyl-5-(3-(trifluoromethyl)benzamido)phenyl)-4-(methylamino)pyrimidine-5-carboxamide (CHMFL-ABL-053) as a Potent, Selective, and Orally Available BCR-ABL/SRC/p38 Kinase Inhibitor for Chronic Myeloid Leukemia” (J Med Chem, 2016)", "key": {"[1]": {"biological_target": "T1, Mitogen-activated protein kinase 14 (Homo sapiens, UniProt Q16539)", "T1 sequence (Q16539 whole entry)": "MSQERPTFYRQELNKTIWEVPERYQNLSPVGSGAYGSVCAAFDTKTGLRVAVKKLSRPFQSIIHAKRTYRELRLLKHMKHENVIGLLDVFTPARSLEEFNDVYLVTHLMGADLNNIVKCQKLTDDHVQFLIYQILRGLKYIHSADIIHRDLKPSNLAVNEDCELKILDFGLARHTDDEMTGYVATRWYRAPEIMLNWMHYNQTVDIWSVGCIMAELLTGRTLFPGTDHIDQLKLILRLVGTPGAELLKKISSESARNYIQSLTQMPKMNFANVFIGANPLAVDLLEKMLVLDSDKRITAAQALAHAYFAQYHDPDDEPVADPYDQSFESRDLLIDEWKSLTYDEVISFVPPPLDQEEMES", "assay": "Inhibition of P38-alpha phosphorylation in human KU812 cells at 0.01 to 3 uM after 1 hr by immunoblotting method", "type": "cell-based", "in_short": "(§1)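 KU812, K562 and MEG-01 cells were exposed to compound at the indicated concentrations for 1 h. Whole-cell lysates were then analysed by Western blot for phosphorylated signaling proteins.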"}, "[2]": {"assay": "Oral bioavailability in Sprague-Dawley rat at 10 mg/kg", "type": "ADME, organism-based", "settings": "in vivo"}, "[3]": {"assay": "Antiproliferative activity against […] CHL cells assessed as cell viability after 72 hrs by CellTiter-Glo or CCK-8 assay", "type": "cell-based, Cricetulus griseus", "settings": "chinese hamster"}, "K562 [4]": {"tested_on": "K562", "assay": "Antiproliferative activity against human K562 cells xenografted in nu/nu mouse at 25 and 50 mg/kg/day, qd administered through oral gavage measured after 16 days by Ki-67 staining-based immunohistochemical analysis", "type": "functional, organism-based", "in_short": "(§2)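 Female nu/nu mice bore established K562 xenografts and received daily oral dosing at 25.0 or 50.0 mg/kg/d, or vehicle, starting when tumors reached 200 to 400 mm3, for 16 days. Groups had 5 animals; data are mean ± SEM. Tumor size and body weight were normalized to initial values, and final tumor weight was recorded. Tumor tissue was stained with HE, Ki-67 and TUNEL.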"}, "[5]": {"biological_target": "Mast/stem cell growth factor receptor Kit (Homo sapiens, UniProt P10721)", "assay": "Inhibition of His-tagged recombinant human c-Kit […] expressed in mammalian expression system"}, "[6]": {"biological_target": "Epithelial discoidin domain-containing receptor 1 (Homo sapiens, UniProt Q08345)", "sequence (Q08345 whole entry, the tested form may be a part)": "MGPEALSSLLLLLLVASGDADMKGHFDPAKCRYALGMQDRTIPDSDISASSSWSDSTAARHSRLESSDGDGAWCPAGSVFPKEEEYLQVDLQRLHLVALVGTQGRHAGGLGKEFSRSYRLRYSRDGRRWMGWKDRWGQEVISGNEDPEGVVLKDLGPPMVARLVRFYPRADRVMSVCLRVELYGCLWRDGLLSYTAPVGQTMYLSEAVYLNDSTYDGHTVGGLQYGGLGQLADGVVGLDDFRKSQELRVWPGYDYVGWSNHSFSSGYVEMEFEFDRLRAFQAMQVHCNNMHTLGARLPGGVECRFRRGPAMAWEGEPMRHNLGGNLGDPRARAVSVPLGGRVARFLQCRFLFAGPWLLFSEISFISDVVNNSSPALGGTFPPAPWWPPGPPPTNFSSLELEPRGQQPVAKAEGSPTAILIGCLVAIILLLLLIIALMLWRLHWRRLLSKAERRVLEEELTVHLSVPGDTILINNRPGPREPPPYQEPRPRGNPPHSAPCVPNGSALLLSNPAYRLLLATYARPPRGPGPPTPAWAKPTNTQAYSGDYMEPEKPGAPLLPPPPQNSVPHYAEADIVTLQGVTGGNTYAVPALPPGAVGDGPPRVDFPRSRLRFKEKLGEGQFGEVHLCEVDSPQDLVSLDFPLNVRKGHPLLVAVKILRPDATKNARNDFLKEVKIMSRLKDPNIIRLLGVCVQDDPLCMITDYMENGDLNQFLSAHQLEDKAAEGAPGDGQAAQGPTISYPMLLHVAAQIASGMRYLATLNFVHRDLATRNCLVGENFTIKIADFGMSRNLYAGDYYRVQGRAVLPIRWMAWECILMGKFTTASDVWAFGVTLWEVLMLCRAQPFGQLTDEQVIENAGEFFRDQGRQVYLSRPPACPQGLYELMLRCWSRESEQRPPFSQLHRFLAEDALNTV", "settings": "BaF3"}, "K562 [7]": {"tested_on": "K562", "assay": "Induction of cell cycle arrest in human K562 cells assessed as accumulation at G0/G1-phase after 12 hrs by propidium iodide/RNase staining based flow cytometry", "type": "functional"}, "[8]": {"biological_target": "Tyrosine-protein kinase Blk (Homo sapiens) (UniProt P51451)", "sequence (P51451 2-505 limits assumed)": "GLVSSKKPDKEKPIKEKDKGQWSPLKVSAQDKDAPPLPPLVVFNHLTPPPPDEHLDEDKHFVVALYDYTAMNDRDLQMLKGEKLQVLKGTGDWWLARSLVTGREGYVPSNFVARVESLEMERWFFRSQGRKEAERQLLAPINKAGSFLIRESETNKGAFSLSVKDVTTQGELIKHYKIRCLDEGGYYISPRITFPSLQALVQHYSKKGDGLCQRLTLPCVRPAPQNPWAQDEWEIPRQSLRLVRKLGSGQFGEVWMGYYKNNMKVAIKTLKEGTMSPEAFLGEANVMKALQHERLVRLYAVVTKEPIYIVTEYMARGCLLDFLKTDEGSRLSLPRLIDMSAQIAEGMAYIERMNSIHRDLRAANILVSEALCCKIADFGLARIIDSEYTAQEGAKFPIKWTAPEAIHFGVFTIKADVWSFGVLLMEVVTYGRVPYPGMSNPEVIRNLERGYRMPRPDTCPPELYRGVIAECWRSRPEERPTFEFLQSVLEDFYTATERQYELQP", "settings": "BaF3"}, "KU812 cell line": {"tested_on": "KU812 cell line", "assay": "Induction of apoptosis in human KU812 cells assessed as increase in cleaved caspase3 level at 100 nM after 24 hrs by immunoblotting method", "type": "functional, cell-based"}, "[9]": {"biological_target": "T2, Bcr/Abl fusion protein (Homo sapiens) (UniProt P00519+P11274)", "T2 sequence (P00519 whole entry, looked up, the tested form may be a part)": "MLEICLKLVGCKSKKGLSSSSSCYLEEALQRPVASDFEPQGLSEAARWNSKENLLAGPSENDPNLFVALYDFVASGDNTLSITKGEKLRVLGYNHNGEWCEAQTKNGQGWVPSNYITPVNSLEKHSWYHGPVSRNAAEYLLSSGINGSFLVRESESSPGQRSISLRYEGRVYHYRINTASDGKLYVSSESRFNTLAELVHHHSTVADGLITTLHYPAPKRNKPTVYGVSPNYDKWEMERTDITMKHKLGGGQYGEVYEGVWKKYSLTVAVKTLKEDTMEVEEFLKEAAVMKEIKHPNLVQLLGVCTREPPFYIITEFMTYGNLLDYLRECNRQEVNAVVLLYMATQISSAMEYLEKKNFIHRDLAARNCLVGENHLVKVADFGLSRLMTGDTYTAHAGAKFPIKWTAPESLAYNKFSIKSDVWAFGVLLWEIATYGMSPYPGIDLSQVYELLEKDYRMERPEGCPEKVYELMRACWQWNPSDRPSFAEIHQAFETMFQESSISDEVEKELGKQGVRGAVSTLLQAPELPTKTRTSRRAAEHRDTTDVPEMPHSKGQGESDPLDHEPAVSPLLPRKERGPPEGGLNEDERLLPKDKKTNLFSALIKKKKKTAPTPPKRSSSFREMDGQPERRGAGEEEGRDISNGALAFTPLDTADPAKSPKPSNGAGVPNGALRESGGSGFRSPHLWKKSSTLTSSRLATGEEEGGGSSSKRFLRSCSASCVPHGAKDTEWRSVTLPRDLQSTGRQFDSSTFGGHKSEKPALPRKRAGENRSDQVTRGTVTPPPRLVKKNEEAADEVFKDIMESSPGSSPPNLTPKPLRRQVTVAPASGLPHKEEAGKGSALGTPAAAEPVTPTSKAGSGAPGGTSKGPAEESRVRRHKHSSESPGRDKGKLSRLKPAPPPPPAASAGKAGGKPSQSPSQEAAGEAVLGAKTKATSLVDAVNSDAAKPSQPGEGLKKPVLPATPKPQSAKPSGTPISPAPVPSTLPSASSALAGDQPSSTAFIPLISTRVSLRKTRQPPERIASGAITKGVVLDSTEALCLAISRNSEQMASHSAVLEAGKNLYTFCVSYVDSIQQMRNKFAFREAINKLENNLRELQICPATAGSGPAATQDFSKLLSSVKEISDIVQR", "T2 sequence (P11274 whole entry, looked up, the tested form may be a part)": "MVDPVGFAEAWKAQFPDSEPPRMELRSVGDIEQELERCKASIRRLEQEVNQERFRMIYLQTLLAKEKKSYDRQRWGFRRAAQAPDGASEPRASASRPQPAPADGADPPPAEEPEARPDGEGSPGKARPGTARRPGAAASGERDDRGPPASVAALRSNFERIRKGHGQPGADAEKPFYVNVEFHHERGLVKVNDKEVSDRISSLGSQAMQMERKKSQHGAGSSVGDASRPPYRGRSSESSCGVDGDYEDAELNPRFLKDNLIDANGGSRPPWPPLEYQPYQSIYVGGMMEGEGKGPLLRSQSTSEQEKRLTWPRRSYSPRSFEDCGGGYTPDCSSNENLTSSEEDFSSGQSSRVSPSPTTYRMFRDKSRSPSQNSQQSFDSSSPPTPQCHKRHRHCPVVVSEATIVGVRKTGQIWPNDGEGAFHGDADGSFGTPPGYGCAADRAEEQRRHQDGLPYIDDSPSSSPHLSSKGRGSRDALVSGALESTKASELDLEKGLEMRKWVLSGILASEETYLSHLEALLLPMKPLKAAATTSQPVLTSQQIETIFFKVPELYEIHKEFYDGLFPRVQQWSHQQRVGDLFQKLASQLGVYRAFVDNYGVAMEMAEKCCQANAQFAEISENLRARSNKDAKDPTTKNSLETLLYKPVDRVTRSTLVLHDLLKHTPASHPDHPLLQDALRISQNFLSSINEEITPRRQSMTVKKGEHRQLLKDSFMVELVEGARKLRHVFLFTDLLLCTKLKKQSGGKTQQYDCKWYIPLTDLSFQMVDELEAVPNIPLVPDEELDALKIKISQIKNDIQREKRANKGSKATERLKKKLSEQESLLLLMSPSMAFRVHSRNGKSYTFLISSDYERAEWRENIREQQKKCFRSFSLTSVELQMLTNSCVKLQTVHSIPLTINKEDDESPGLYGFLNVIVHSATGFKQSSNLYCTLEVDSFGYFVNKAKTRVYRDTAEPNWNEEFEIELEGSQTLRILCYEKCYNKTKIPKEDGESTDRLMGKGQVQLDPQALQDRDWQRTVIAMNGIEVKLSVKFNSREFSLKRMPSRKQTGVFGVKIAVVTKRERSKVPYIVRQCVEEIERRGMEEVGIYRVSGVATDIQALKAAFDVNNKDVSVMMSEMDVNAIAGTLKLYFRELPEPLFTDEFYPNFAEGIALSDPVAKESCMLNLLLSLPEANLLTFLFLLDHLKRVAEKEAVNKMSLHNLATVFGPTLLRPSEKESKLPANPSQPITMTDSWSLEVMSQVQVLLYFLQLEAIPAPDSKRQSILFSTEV", "assay": "Inhibition of BCR/ABL autophosphorylation at Y245 site in human K562 cells at 300 nM after 1 hr by immunoblotting method", "type": "cell-based", "in_short": "as §1"}, "[10]": {"biological_target": "T2, Bcr/Abl fusion protein (Homo sapiens)", "assay": "Inhibition of BCR/ABL in human KU812 cells assessed as downregulation of Stat5 phosphorylation at […] site after 1 hr by immunoblotting method", "type": "cell-based", "in_short": "as §1"}, "[11]": {"assay": "Antiproliferative activity against human MOLM14 cells assessed as cell viability after 72 hrs by CellTiter-Glo or CCK-8 assay", "type": "functional", "settings": "MOLM-14, 72 h"}, "MEG-01": {"tested_on": "MEG-01", "assay": "Induction of apoptosis in human MEG01 cells assessed as increase in cleaved PARP level at 100 nM after 48 hrs by immunoblotting method", "type": "functional, cell-based"}, "[12]": {"biological_target": "T2, Bcr/Abl fusion protein (Homo sapiens)", "assay": "Inhibition of BCR/ABL in human MEG01 cells assessed as downregulation of CrkL phosphorylation at […] site after 1 hr by immunoblotting method", "type": "cell-based", "settings": "MEG-01", "in_short": "as §1"}, "[13]": {"biological_target": "Ephrin type-B receptor 6 (Homo sapiens) (UniProt O15197)", "assay": "Inhibition of partial length human wild type EPHB6 expressed in mammalian expression system assessed as residual activity at 1 uM relative to control"}, "[14]": {"biological_target": "Transcription factor ETV6/Tyrosine-protein kinase ABL1 (Homo sapiens) (UniProt P00519+P41212)", "settings": "BaF3"}, "[15]": {"assay": "Apparent clearance in Sprague-Dawley rat at 1 mg/kg, iv", "type": "ADME, organism-based", "settings": "in vivo, read-out: CL(app) (converted)"}, "K562 [16]": {"tested_on": "K562", "assay": "Induction of apoptosis in human K562 cells assessed as increase in cleaved caspase3 level at 100 nM after 48 hrs by immunoblotting method", "type": "functional, cell-based"}, "[17]": {"biological_target": "T3, Discoidin domain-containing receptor 2 (Homo sapiens) (UniProt Q16832)", "T3 sequence (whole entry)": "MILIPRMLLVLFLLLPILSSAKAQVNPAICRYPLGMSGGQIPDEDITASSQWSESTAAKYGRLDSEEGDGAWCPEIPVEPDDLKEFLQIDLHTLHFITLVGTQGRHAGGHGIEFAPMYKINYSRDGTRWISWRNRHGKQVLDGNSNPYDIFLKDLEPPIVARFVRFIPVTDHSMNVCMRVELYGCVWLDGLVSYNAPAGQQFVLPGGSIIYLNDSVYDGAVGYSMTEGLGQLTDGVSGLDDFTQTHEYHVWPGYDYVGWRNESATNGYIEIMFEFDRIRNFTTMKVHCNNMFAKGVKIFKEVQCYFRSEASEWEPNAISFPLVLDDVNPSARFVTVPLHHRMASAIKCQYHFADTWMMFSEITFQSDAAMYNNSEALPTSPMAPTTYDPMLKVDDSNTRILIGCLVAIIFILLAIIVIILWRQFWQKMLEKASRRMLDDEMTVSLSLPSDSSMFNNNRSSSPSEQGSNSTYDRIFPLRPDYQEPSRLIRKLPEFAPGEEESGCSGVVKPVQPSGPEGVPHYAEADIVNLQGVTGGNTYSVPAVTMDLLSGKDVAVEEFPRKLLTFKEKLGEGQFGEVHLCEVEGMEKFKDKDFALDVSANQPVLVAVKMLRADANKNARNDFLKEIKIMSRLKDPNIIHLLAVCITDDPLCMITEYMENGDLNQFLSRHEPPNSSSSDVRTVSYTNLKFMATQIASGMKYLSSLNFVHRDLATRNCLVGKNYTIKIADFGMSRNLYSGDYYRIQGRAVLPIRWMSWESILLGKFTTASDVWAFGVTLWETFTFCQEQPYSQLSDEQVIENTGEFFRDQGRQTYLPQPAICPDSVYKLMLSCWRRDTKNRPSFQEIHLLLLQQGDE", "assay": "Inhibition of partial length human wild type DDR2 expressed in mammalian expression system assessed as residual activity at 1 uM relative to control"}, "[18]": {"assay": "Antiproliferative activity against human U937 cells assessed as cell viability after 72 hrs by CellTiter-Glo or CCK-8 assay", "type": "functional", "settings": "U-937, 72 h"}, "K562 [19]": {"tested_on": "K562", "assay": "Induction of apoptosis in human K562 cells xenografted in nu/nu mouse at 25 and 50 mg/kg/day, qd administered through oral gavage measured after 16 days by TUNEL staining-based assay", "type": "functional, organism-based", "in_short": "as §2"}, "HEL": {"tested_on": "HEL", "assay": "Antiproliferative activity against human HEL cells assessed as cell viability after 72 hrs by CellTiter-Glo or CCK-8 assay", "type": "functional"}, "[20]": {"biological_target": "T2, Bcr/Abl fusion protein (Homo sapiens)", "assay": "Inhibition of BCR/ABL in human MEG01 cells assessed as downregulation of ERK phosphorylation at Thr202/Tyr204 site after 1 hr by immunoblotting method", "type": "cell-based", "settings": "MEG-01", "in_short": "as §1"}, "[21]": {"tested_on": "Bcr/Abl fusion protein (Homo sapiens), P00519+P11274 [Y253F]", "settings": "BaF3"}, "[22]": {"biological_target": "T1, Mitogen-activated protein kinase 14", "assay": "Inhibition of P38-alpha phosphorylation in human K562 cells at 0.01 to 3 uM after 1 hr by immunoblotting method", "type": "cell-based", "in_short": "as §1"}, "[23]": {"biological_target": "Tyrosine-protein kinase Lck (Homo sapiens) (UniProt P06239)", "sequence (P06239 2-509 limits assumed)": "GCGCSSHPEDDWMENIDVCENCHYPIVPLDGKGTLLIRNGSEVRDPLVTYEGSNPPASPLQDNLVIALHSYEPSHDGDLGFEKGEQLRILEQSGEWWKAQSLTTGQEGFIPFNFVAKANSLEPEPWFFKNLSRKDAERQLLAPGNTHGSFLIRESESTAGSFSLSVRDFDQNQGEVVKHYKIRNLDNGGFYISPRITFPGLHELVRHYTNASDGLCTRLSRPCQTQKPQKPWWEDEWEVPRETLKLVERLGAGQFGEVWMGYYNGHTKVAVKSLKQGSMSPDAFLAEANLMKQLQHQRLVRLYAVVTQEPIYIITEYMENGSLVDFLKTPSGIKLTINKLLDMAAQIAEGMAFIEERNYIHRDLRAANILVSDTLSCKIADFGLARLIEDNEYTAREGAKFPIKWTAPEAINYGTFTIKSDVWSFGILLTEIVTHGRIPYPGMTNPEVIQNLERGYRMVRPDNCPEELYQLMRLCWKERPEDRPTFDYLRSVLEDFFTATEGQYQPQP", "assay": "Inhibition of partial length human wild type LCK expressed in bacterial expression system assessed as residual activity at 1 uM relative to control"}}, "note": "Active and inactive are the calls of the source. The calls are words filed in the database; no cut-off is given here."}
{"smiles": "CNc1nc(Nc2ccc(C)c(N)c2)ncc1C(=O)Nc1cc(NC(=O)c2cccc(C(F)(F)F)c2)ccc1C", "values": [{"measurement": "inhibition", "setting": "[1]", "value": "Active"}, {"measurement": "bioavailability", "setting": "[2]", "value": 24.2, "unit": "%"}, {"measurement": "GI50 at 72 h", "setting": "[3]", "value": "> 10", "unit": "µM"}, {"measurement": "Activity", "setting": "K562 [4]", "value": "Active"}, {"measurement": "IC50", "setting": "[5]", "value": "> 10", "unit": "µM"}, {"measurement": "GI50", "setting": "[6]", "value": 3.3, "unit": "µM"}, {"measurement": "Activity", "setting": "K562 [7]", "value": "Dose-dependent effect"}, {"measurement": "GI50", "setting": "[8]", "value": 1.1, "unit": "µM"}, {"measurement": "Activity", "setting": "KU812 cell line", "value": "Active"}, {"measurement": "inhibition", "setting": "[9]", "value": "Active"}, {"measurement": "inhibition", "setting": "[10]", "value": "Dose-dependent effect"}, {"measurement": "GI50", "setting": "[11]", "value": "> 10", "unit": "µM"}, {"measurement": "Activity", "setting": "MEG-01", "value": "Active"}, {"measurement": "inhibition", "setting": "[12]", "value": "Dose-dependent effect"}, {"measurement": "Activity", "setting": "[13]", "value": 0.95, "unit": "%"}, {"measurement": "GI50", "setting": "[14]", "value": 0.053, "unit": "µM"}, {"measurement": "clearance", "setting": "[15]", "value": 25.6, "unit": "mL/min/kg"}, {"measurement": "Activity", "setting": "K562 [16]", "value": "Active"}, {"measurement": "Activity", "setting": "[17]", "value": 0, "unit": "%"}, {"measurement": "GI50", "setting": "[18]", "value": "> 10", "unit": "µM"}, {"measurement": "Activity", "setting": "K562 [19]", "value": "Active"}, {"measurement": "GI50", "setting": "HEL", "value": "> 10", "unit": "µM"}, {"measurement": "inhibition", "setting": "[20]", "value": "Dose-dependent effect"}, {"measurement": "GI50", "setting": "[21]", "value": 0.363, "unit": "µM"}, {"measurement": "inhibition", "setting": "[22]", "value": "Active"}, {"measurement": "Activity", "setting": "[23]", "value": 0.3, "unit": "%"}]}
